Test results taken from ChEMBL document CHEMBL3817747 (J Med Chem, 2016).

What follows are compounds tested on Influenza A virus (assay: Antiviral activity against oseltamivir-resistant Influenza A virus A/WSN/1933(H1N1) infected in MDCK cells assessed as protection against virus-induced cytopathic effect after 48 hrs by CellTiter 96 AQueous Non-Radioactive cell proliferation assay).
Format: functional, organism-based
Summary of the method: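 Virus stock (100 TCID50, TCID50 set by serial dilution on MDCK and Reed–Müench) mixed 1:1 with inhibitor at varied concentrations, then used to infect MDCK cells (1 × 10^5 cells/mL) grown in DMEM with 10% FBS. Incubated 48 h, 37 °C, 5% CO2. CPE read by MTS-type reagent, 15 min, A490. EC50 from curve fit of % CPE vs concentration; mean ± SD of three experiments.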

Compound | EC50 [nM]
CCC(CC)[C@H](NC(C)=O)[C@@H]1C[C@@H](P(=O)(O)O)C[C@H]1NC(=N)N | 343
CCOP(=O)(O)[C@@H]1C[C@@H]([C@@H](NC(C)=O)C(CC)CC)[C@H](NC(=N)N)C1 | 88.7
CCC(CC)[C@H](NC(C)=O)[C@@H]1C=C(P(=O)(O)O)C[C@H]1NC(=N)N | 50.3
CCCCCCOP(=O)(O)[C@@H]1C[C@@H]([C@@H](NC(C)=O)C(CC)CC)[C@H](NC(=N)N)C1 | 43.2
CCCCCCOP(=O)(O)C1=C[C@@H]([C@@H](NC(C)=O)C(CC)CC)[C@H](NC(=N)N)C1 | 18.5
CCOP(=O)(O)[C@H]1C[C@@H](NC(=N)N)[C@H]([C@@H](NC(C)=O)C(CC)CC)[C@@H]1O | 66.5
CCCCCCOP(=O)(O)[C@H]1C[C@@H](NC(=N)N)[C@H]([C@@H](NC(C)=O)C(CC)CC)[C@@H]1O | 18.6
CCC(CC)[C@H](NC(C)=O)[C@@H]1[C@H](O)[C@@H](P(=O)(O)O)C[C@H]1NC(=N)N | 260
CCOP(=O)(O)C1=C[C@@H]([C@@H](NC(C)=O)C(CC)CC)[C@H](NC(=N)N)C1 | 19.1
CCC(CC)O[C@@H]1C=C(C(=O)O)C[C@H](N)[C@H]1NC(C)=O [OSELTAMIVIR CARBOXYLATE] | 5.5
CCC(CC)[C@H](NC(C)=O)[C@@H]1[C@H](O)[C@@H](C(=O)O)C[C@H]1NC(=N)N [PERAMIVIR ANHYDROUS] | 1.5
CC(=O)N[C@H]1[C@H]([C@H](O)[C@H](O)CO)OC(C(=O)O)=C[C@@H]1NC(=N)N [ZANAMIVIR] | 16.3
